Among the data in ChEMBL document CHEMBL1212777, “Novel VIM metallo-beta-lactamase variant from clinical isolates of Enterobacteriaceae from Algeria” (2010) are kcat and kcat/Km values, retold here.

Data set [1] relates to C[C@H]1[C@H](NC(=O)/C(=N\OC(C)(C)C(=O)O)c2csc(N)n2)C(=O)N1S(=O)(=O)O. Put plainly: (§1) Hydrolytic activity of Escherichia coli DH10B beta-lactamase VIM-2 by microacidimetric method. As to conditions: Escherichia coli str. K-12 substr. DH10B.
In data set [2] the test system is CCN1CCN(C(=O)N[C@@H](C(=O)N[C@@H]2C(=O)N3[C@@H]2SC(C)(C)[C@@H]3C(=O)O)c2ccccc2)C(=O)C1=O. The data set is described as §1. The following applies: Escherichia coli str. K-12 substr. DH10B.
Data set [3] deals with CO/N=C(\C(=O)N[C@@H]1C(=O)N2C(C(=O)[O-])=C(C[N+]3(C)CCCC3)CS[C@H]12)c1csc(N)n1. Described as §1. As to conditions: Escherichia coli str. K-12 substr. DH10B.
The test system of data set [4] is C[C@@H](O)[C@H]1C(=O)N2C(C(=O)O)=C(S[C@@H]3CN[C@H](C(=O)Nc4cccc(C(=O)O)c4)C3)[C@H](C)[C@H]12. The data set is described as §1. As to conditions: Escherichia coli str. K-12 substr. DH10B.
Data set [5] concerns C[C@@H](O)[C@H]1C(=O)N2C(C(=O)O)=C(SCCNC=N)C[C@H]12. The description is as §1. As to conditions: Escherichia coli str. K-12 substr. DH10B.
Data set [6] concerns CC1(C)S[C@@H]2[C@H](NC(=O)[C@H](N)c3ccc(O)cc3)C(=O)N2[C@H]1C(=O)O. The data set is described as §1. As to conditions: Escherichia coli str. K-12 substr. DH10B.
The test system of data set [7] is CC1(C)S[C@@H]2[C@H](NC(=O)Cc3ccccc3)C(=O)N2[C@H]1C(=O)O. The description is as §1. The following applies: Escherichia coli str. K-12 substr. DH10B.
In data set [8] the test system is C[C@@H](O)[C@H]1C(=O)N2C(C(=O)O)=C(S[C@@H]3CN[C@H](C(=O)N(C)C)C3)[C@H](C)[C@H]12. Described as §1. The following applies: Escherichia coli str. K-12 substr. DH10B.
In data set [9] the test system is CO/N=C(\C(=O)N[C@@H]1C(=O)N2C(C(=O)O)=C(COC(N)=O)CS[C@H]12)c1ccco1. Described as §1. The following applies: Escherichia coli str. K-12 substr. DH10B.
The subject of data set [10] is CO[C@@]1(NC(=O)Cc2cccs2)C(=O)N2C(C(=O)O)=C(COC(N)=O)CS[C@@H]21. The data set is described as §1. As to conditions: Escherichia coli str. K-12 substr. DH10B.
The subject of data set [11] is CO/N=C(\C(=O)N[C@@H]1C(=O)N2C(C(=O)O)=C(COC(C)=O)CS[C@H]12)c1csc(N)n1. Described as §1. The following applies: Escherichia coli str. K-12 substr. DH10B.
Data set [12] concerns CC(=O)OCC1=C(C(=O)O)N2C(=O)[C@@H](NC(=O)Cc3cccs3)[C@H]2SC1. The data set is described as §1. As to conditions: Escherichia coli str. K-12 substr. DH10B.
Data set [13] has as its system CC1(C)S[C@@H]2[C@H](NC(=O)[C@H](C(=O)O)c3ccsc3)C(=O)N2[C@H]1C(=O)O. Described as §1. The following applies: Escherichia coli str. K-12 substr. DH10B.
For data set [14], the system named is CC(C)(O/N=C(\C(=O)N[C@@H]1C(=O)N2C(C(=O)[O-])=C(C[n+]3ccccc3)CS[C@H]12)c1csc(N)n1)C(=O)O. Described as §1. The following applies: Escherichia coli str. K-12 substr. DH10B.
Data set [15] concerns CCN1CCN(C(=O)N[C@@H](C(=O)N[C@@H]2C(=O)N3[C@@H]2SC(C)(C)[C@@H]3C(=O)O)c2ccccc2)C(=O)C1=O. Put plainly: (§2) Ratio of Kcat to Km for Escherichia coli DH10B beta-lactamase VIM-2 by microacidimetric method. The following applies: Escherichia coli str. K-12 substr. DH10B.
In data set [16] the test system is CO/N=C(\C(=O)N[C@@H]1C(=O)N2C(C(=O)[O-])=C(C[N+]3(C)CCCC3)CS[C@H]12)c1csc(N)n1. Described as §2. As to conditions: Escherichia coli str. K-12 substr. DH10B.
Data set [17] relates to C[C@@H](O)[C@H]1C(=O)N2C(C(=O)O)=C(S[C@@H]3CN[C@H](C(=O)Nc4cccc(C(=O)O)c4)C3)[C@H](C)[C@H]12. The data set is described as §2. As to conditions: Escherichia coli str. K-12 substr. DH10B.
For data set [18], the system named is C[C@@H](O)[C@H]1C(=O)N2C(C(=O)O)=C(SCCNC=N)C[C@H]12. The data set is described as §2. As to conditions: Escherichia coli str. K-12 substr. DH10B.
Data set [19] deals with CC1(C)S[C@@H]2[C@H](NC(=O)[C@H](N)c3ccc(O)cc3)C(=O)N2[C@H]1C(=O)O. Described as §2. As to conditions: Escherichia coli str. K-12 substr. DH10B.
Data set [20] deals with CC1(C)S[C@@H]2[C@H](NC(=O)Cc3ccccc3)C(=O)N2[C@H]1C(=O)O. Described as §2. The following applies: Escherichia coli str. K-12 substr. DH10B.
The test system of data set [21] is C[C@@H](O)[C@H]1C(=O)N2C(C(=O)O)=C(S[C@@H]3CN[C@H](C(=O)N(C)C)C3)[C@H](C)[C@H]12. The description is as §2. The following applies: Escherichia coli str. K-12 substr. DH10B.
Data set [22] relates to CO/N=C(\C(=O)N[C@@H]1C(=O)N2C(C(=O)O)=C(COC(N)=O)CS[C@H]12)c1ccco1. The description is as §2. The following applies: Escherichia coli str. K-12 substr. DH10B.
Data set [23] deals with CO[C@@]1(NC(=O)Cc2cccs2)C(=O)N2C(C(=O)O)=C(COC(N)=O)CS[C@@H]21. The description is as §2. As to conditions: Escherichia coli str. K-12 substr. DH10B.
Data set [24] concerns CO/N=C(\C(=O)N[C@@H]1C(=O)N2C(C(=O)O)=C(COC(C)=O)CS[C@H]12)c1csc(N)n1. The data set is described as §2. The following applies: Escherichia coli str. K-12 substr. DH10B.
The test system of data set [25] is CC(=O)OCC1=C(C(=O)O)N2C(=O)[C@@H](NC(=O)Cc3cccs3)[C@H]2SC1. The data set is described as §2. As to conditions: Escherichia coli str. K-12 substr. DH10B.
Data set [26] deals with CC1(C)S[C@@H]2[C@H](NC(=O)[C@H](C(=O)O)c3ccsc3)C(=O)N2[C@H]1C(=O)O. The data set is described as §2. As to conditions: Escherichia coli str. K-12 substr. DH10B.
For data set [27], the system named is CC(C)(O/N=C(\C(=O)N[C@@H]1C(=O)N2C(C(=O)[O-])=C(C[n+]3ccccc3)CS[C@H]12)c1csc(N)n1)C(=O)O. The data set is described as §2. The following applies: Escherichia coli str. K-12 substr. DH10B.
Data set [28] relates to Escherichia coli BL21(DE3). Put plainly: Ratio of Kcat to Km for Escherichia coli BL21 DE3 beta-lactamase VIM-19 by microacidimetric method. The essentials: (§3)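 Enzyme overexpressed from modified pET9a in E. coli BL21(DE3), released by sonication, and purified on Q Sepharose (20 mM Tris-HCl pH 7.4, 0–500 mM NaCl gradient) then Superose 12. Protein measured by Bio-Rad assay against a BSA standard.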

The test system of data set [29] is Escherichia coli BL21(DE3). Put plainly: Hydrolytic activity of Escherichia coli BL21 DE3 beta-lactamase VIM-19 by microacidimetric method. In short, it runs like this: as §3

By kcat is commonly meant the maximal rate divided by the concentration of active sites. The kcat/Km is the second-order rate constant that governs catalysis at low substrate concentration. On to “Metallo-beta-lactamase (Escherichia coli) (from UniProt Q5U7L7)”, for which the kcat was below 0.5 s⁻¹ in [1]; 32.7 s⁻¹ in data set [2]; 4.7 s⁻¹ in [3]; 0.2 s⁻¹ in data set [4]; 9.9 s⁻¹ in data set [5]; 29.7 s⁻¹ in data set [6]. In addition, the kcat in data set [7] came out at 55.8 s⁻¹; in data set [8], 1.4 s⁻¹; in data set [9] it was 12.1 s⁻¹; in data set [10], 2.8 s⁻¹; in data set [11], 27.5 s⁻¹; in data set [12], 56.2 s⁻¹. For the same compound, the kcat was found to be 31.7 s⁻¹ in data set [13] and 88.7 s⁻¹ in data set [14]. In addition, the kcat/Km came to 450000 M⁻¹ s⁻¹ in data set [15]; 30000 M⁻¹ s⁻¹ in data set [16]; 22000 M⁻¹ s⁻¹ in data set [17]; 990000 M⁻¹ s⁻¹ in [18]; 550000 M⁻¹ s⁻¹ in data set [19]; 1.14e+06 M⁻¹ s⁻¹ in data set [20]. The kcat/Km was determined as 280000 M⁻¹ s⁻¹ in [21]; 550000 M⁻¹ s⁻¹ in [22]; 120000 M⁻¹ s⁻¹ in data set [23]; 860000 M⁻¹ s⁻¹ in [24]; 1.28e+06 M⁻¹ s⁻¹ in [25]; 690000 M⁻¹ s⁻¹ in data set [26]. For the same compound, the kcat/Km in [27] is 900000 M⁻¹ s⁻¹.
Consider `CO/N=C(\C(=O)N[C@@H]1C(=O)N2C(C(=O)[O-])=C(C[N+]3(C)CCCC3)CS[C@H]12)c1csc(N)n1`, for which the catalytic efficiency (kcat/Km) in data set [28] was 230000 M⁻¹ s⁻¹. The turnover number (kcat) in data set [29] turned out to be 12.5 s⁻¹.
On to `CC(C)(O/N=C(\C(=O)N[C@@H]1C(=O)N2C(C(=O)[O-])=C(C[n+]3ccccc3)CS[C@H]12)c1csc(N)n1)C(=O)O`, for which the kcat/Km in data set [28] was found to be 70000 M⁻¹ s⁻¹. For the same compound, the kcat in data set [29] worked out at 6.3 s⁻¹.
As for `C[C@@H](O)[C@H]1C(=O)N2C(C(=O)O)=C(S[C@@H]3CN[C@H](C(=O)N(C)C)C3)[C@H](C)[C@H]12`, the kcat/Km in [28] is 140000 M⁻¹ s⁻¹. Besides, the kcat in [29] was found to be 1.3 s⁻¹.
In the case of `CCN1CCN(C(=O)N[C@@H](C(=O)N[C@@H]2C(=O)N3[C@@H]2SC(C)(C)[C@@H]3C(=O)O)c2ccccc2)C(=O)C1=O`, the specificity constant (kcat/Km) in data set [28] was determined as 4.3e+06 M⁻¹ s⁻¹. Besides, in [29], the catalytic constant (kcat) came out at 160 s⁻¹.
The matching figures for `CC(=O)OCC1=C(C(=O)O)N2C(=O)[C@@H](NC(=O)Cc3cccs3)[C@H]2SC1`: 1.4e+06 M⁻¹ s⁻¹ and 21.2 s⁻¹.
As for `CC1(C)S[C@@H]2[C@H](NC(=O)[C@H](C(=O)O)c3ccsc3)C(=O)N2[C@H]1C(=O)O`, the kcat/Km in data set [28] amounted to 700000 M⁻¹ s⁻¹. For the same compound, the kcat in [29] was 45.8 s⁻¹.
On to `CC1(C)S[C@@H]2[C@H](NC(=O)[C@H](N)c3ccc(O)cc3)C(=O)N2[C@H]1C(=O)O`, for which, in data set [28], the kcat/Km came to 3.3e+06 M⁻¹ s⁻¹. Also, the kcat in data set [29] was 112 s⁻¹.
